Data as given in ChEMBL document CHEMBL4145474, “Discovery of novel piperonyl derivatives as diapophytoene desaturase inhibitors for the treatment of methicillin-, vancomycin- and linezolid-resistant Staphylococcus aureus infections” (Eur J Med Chem, 2018).
Activity calls are given as the source filed them. The calls are words filed in the database; no cut-off is given here.

Columns and labels:
Staphylococcus aureus [1] = assay: Inhibition of pigmentation in wild type Staphylococcus aureus Newman after 48 hrs by spectrophotometric method; assay type: functional, organism-based
Method in brief: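 S. aureus Newman was grown in TSB 48 h at 37 °C with a concentration series of compound in DMSO, in duplicate. Controls were a DMSO vehicle and a nonpigmented CrtN mutant. Cells were washed twice in 0.01 M PBS and pigment extracted in methanol. A450 was measured and IC50 derived by curve fitting.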

HepG2 = assay: Cytotoxicity against human HepG2 cells assessed as reduction in cell viability after 72 hrs by CCK-8 assay; assay type: functional; conditions: HepG2, 72 h
Method in brief: (§1)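 HepG2 or HEK-293T cells were seeded at 5000 per well and grown 24 h at 37 °C, 5% CO₂. Cells were then exposed to compound for 72 h; compound came from DMSO, diluted in medium to final DMSO <0.4%, with a DMSO-matched vehicle control. Viability was read by 10% CCK-8 for 1 h, absorbance 450 nm, in triplicate.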

HEK-293T = assay: Cytotoxicity against HEK293T cells assessed as reduction in cell viability after 72 hrs by CCK-8 assay; assay type: functional; conditions: Homo sapiens; method in brief: as §1
[2] = Solubility of the compound in water by UV analysis; assay type: physicochemical
Staphylococcus aureus [3] = assay: Antibacterial activity against wild type Staphylococcus aureus Newman infected in BALB/c mouse assessed as decrease in bacterial load in mouse liver at 0.4 mg, ip bid administered 4.5 days measured after 90 hrs relative to control; assay type: functional
Staphylococcus aureus [4] = assay: Antibacterial activity against methicillin/linezolid-resistant Staphylococcus aureus NRS271 infected in BALB/c mouse assessed as decrease in bacterial survival in mouse liver at 0.4 mg, ip bid administered 4.5 days measured after 90 hrs; assay type: functional, organism-based
Method in brief: (§2)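 6–8-week-old female BALB/c mice (SPF) dosed intraperitoneally twice daily over 4.5 d at 0.1 or 0.4 mg/bid. Pre-treatment started before infection; post-treatment started 6 h after infection. Vancomycin and linezolid controls given as pre-treatment at 0.4 mg/bid. Retro-orbital inoculation: Mu50 1.1 × 10⁹ CFU, NRS271 1.8 × 10⁸ CFU. Kidneys and livers homogenised in PBS/0.01% Triton X-100 and plated on TSA for CFU.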

Staphylococcus aureus [5] = assay: Antibacterial activity against vancomycin-intermediate methicillin-resistant Staphylococcus aureus Mu50 infected in BALB/c mouse assessed as decrease in bacterial survival in mouse liver at 0.4 mg, ip bid administered 4.5 days measured after 90 hrs; assay type: functional, organism-based; method in brief: as §2
Staphylococcus aureus [6] = assay: Antibacterial activity against wild type Staphylococcus aureus Newman assessed as bacterial survival at 1 uM after 24 hrs by H2O2 killing assay (reference value: 26.67%); assay type: functional

| IC50 (Staphylococcus aureus [1]) [nM] | Structure (SMILES) | further results |
| --- | --- | --- |
| > 1000 | C/C(=C\c1ccc(C(F)(F)F)cc1F)CN(C)Cc1ccc2c(c1)OCO2 | – |
| 57 | CN(C/C=C/c1ccc(C(F)(F)F)c(F)c1)Cc1ccc2c(c1)OCO2 | – |
| 28.8 | CN(C/C=C/c1ccccc1C(F)(F)F)Cc1ccc2c(c1)OCO2 | – |
| 412 | CN(C/C=C/c1cccc(F)c1)Cc1ccc2c(c1)OCO2 | – |
| > 1000 | CC(C)N(C/C=C/c1ccc(C(F)(F)F)cc1F)Cc1ccc2c(c1)OCO2 | – |
| 3.8 | COc1ccc(/C=C/CN(C)Cc2ccc3c(c2)OCO3)c(F)c1.Cl | CC50 (HepG2): 120000 nM; CC50 (HEK-293T): 76800 nM; solubility [2]: 19.2 mg/mL |
| > 1000 | CN(Cc1ccc2c(c1)OCO2)C[C@@H]1C[C@H]1c1ccc(C(F)(F)F)cc1F | – |
| 17.9 | CN(CC#Cc1ccc(C(F)(F)F)cc1F)Cc1ccc2c(c1)OCO2 | – |
| > 1000 | CCN(C/C=C/c1ccc(C(F)(F)F)cc1F)Cc1ccc2c(c1)OCO2 | – |
| 58.4 | CN(C/C=C/c1ccc(F)cc1)Cc1ccc2c(c1)OCO2 | – |
| 3.5 | CN(C/C=C/c1ccc(C(F)(F)F)cc1)Cc1ccc2c(c1)OCO2.Cl | CC50 (HepG2): 69200 nM; CC50 (HEK-293T): 133000 nM; solubility [2]: 13.5 mg/mL |
| > 1000 | CN(CCCc1ccc(C(F)(F)F)cc1F)Cc1ccc2c(c1)OCO2 | – |
| > 1000 | Cc1ccccc1/C=C/CN(C)Cc1ccc2c(c1)OCO2 | – |
| > 1000 | CN(C/C=C/c1ccccc1Cl)Cc1ccc2c(c1)OCO2 | – |
| > 1000 | COc1ccccc1/C=C/CN(C)Cc1ccc2c(c1)OCO2 | – |
| 523 | CN(C/C=C/c1cccc(C(F)(F)F)c1)Cc1ccc2c(c1)OCO2 | – |
| 121 | CN(C/C=C/c1ccccc1F)Cc1ccc2c(c1)OCO2 | – |
| 17.6 | CN(C/C=C/c1ccc(Cl)cc1Cl)Cc1ccc2c(c1)OCO2 | – |
| 112 | COc1ccc(/C=C/CN(C)Cc2ccc3c(c2)OCO3)cc1F | – |
| > 1000 | Fc1cc(C(F)(F)F)ccc1/C=C/CNCc1ccc2c(c1)OCO2 | – |
| 372 | Cc1cccc(/C=C/CN(C)Cc2ccc3c(c2)OCO3)c1 | – |

The next lines start with the compound.

| Structure (SMILES) | IC50 (Staphylococcus aureus [1]) [nM] | further results |
| --- | --- | --- |
| CN(C/C=C/c1ccc(C(F)F)cc1)Cc1ccc2c(c1)OCO2.Cl | 4.1 | CC50 (HepG2): 138000 nM; CC50 (HEK-293T): 68000 nM; solubility [2]: 9.03 mg/mL |
| CN(C/C=C/c1ccc(-c2ccccc2)cc1)Cc1ccc2c(c1)OCO2.Cl | 3.9 | CC50 (HepG2): 53600 nM; CC50 (HEK-293T): 59100 nM; solubility [2]: 5.02 mg/mL |
| CN(C/C=C/c1ccc(C(C)(C)C)cc1)Cc1ccc2c(c1)OCO2 | 5.2 | – |
| CN(C/C=C/c1ccccc1)Cc1ccc2c(c1)OCO2 | > 1000 | – |
| CN(C/C=C/c1ccc(C#N)cc1)Cc1ccc2c(c1)OCO2 | 12.5 | – |
| CN(C/C=C/c1ccc(Br)cc1)Cc1ccc2c(c1)OCO2.Cl | 4.6 | CC50 (HepG2): 104000 nM; CC50 (HEK-293T): 68300 nM; solubility [2]: 17.5 mg/mL |
| Cc1ccc(/C=C/CN(C)Cc2ccc3c(c2)OCO3)cc1 | 15.7 | – |
| CN(C/C=C/c1cccc(Cl)c1)Cc1ccc2c(c1)OCO2 | 576 | – |
| COc1cccc(/C=C/CN(C)Cc2ccc3c(c2)OCO3)c1 | > 1000 | – |
| CN(C/C=C/c1ccc([N+](=O)[O-])cc1)Cc1ccc2c(c1)OCO2 | 82.6 | – |
| COC(=O)c1ccc(/C=C/CN(C)Cc2ccc3c(c2)OCO3)cc1 | 7.9 | – |
| C[C@@H]1[C@H](O)[C@@H](C)/C=C/C=C/C=C/C=C/C=C/C=C/C=C/[C@H](O[C@@H]2O[C@H](C)[C@@H](O)[C@H](N)[C@@H]2O)C[C@@H]2O[C@](O)(C[C@@H](O)C[C@@H](O)[C@H](O)CC[C@@H](O)C[C@@H](O)CC(=O)O[C@H]1C)C[C@H](O)[C@H]2C(=O)O [AMPHOTERICIN B] | – | CC50 (HepG2): 28600 nM; CC50 (HEK-293T): 36500 nM |
| CC(=O)NC[C@H]1CN(c2ccc(N3CCOCC3)c(F)c2)C(=O)O1 [LINEZOLID] | – | Activity (Staphylococcus aureus [3]): 1.41 deltalog10CFU; Activity (Staphylococcus aureus [4]): Active; Activity (Staphylococcus aureus [5]): Active |
| CN(C/C=C/c1cccs1)Cc1ccc2c(c1)OCO2 | > 1000 | – |
| CN(C/C=C/c1cccc2ccccc12)Cc1ccc2c(c1)OCO2 | > 1000 | – |
| CN[C@H](CC(C)C)C(=O)N[C@H]1C(=O)N[C@@H](CC(N)=O)C(=O)N[C@H]2C(=O)N[C@H]3C(=O)N[C@H](C(=O)N[C@H](C(=O)O)c4cc(O)cc(O)c4-c4cc3ccc4O)[C@H](O)c3ccc(c(Cl)c3)Oc3cc2cc(c3O[C@@H]2O[C@H](CO)[C@@H](O)[C@H](O)[C@H]2O[C@H]2C[C@](C)(N)[C@H](O)[C@H](C)O2)Oc2ccc(cc2Cl)[C@H]1O [VANCOMYCIN] | – | Activity (Staphylococcus aureus [3]): 2.13 deltalog10CFU |
| CN(C/C=C/c1ccc2ccccc2c1)Cc1ccc2c(c1)OCO2.Cl | 4 | CC50 (HepG2): 60500 nM; CC50 (HEK-293T): 48300 nM; solubility [2]: 4.56 mg/mL |
| CN(C/C=C/C1CCCC1)Cc1ccc2c(c1)OCO2 | > 1000 | – |
| CCOc1ccc(/C=C/CN(C)Cc2ccc3c(c2)OCO3)cc1.Cl | 4.2 | CC50 (HepG2): 82600 nM; CC50 (HEK-293T): 122000 nM; solubility [2]: 24.2 mg/mL |
| COc1ccc(/C=C/CN(C)Cc2ccc3c(c2)OCO3)cc1 | 9.1 | – |
| CN(C/C=C/c1ccc(Cl)cc1)Cc1ccc2c(c1)OCO2.Cl | 4.2 | CC50 (HepG2): 141000 nM; CC50 (HEK-293T): 83800 nM; solubility [2]: 18.7 mg/mL |
| C/C=C/CN(C)Cc1ccc2c(c1)OCO2 | > 1000 | – |
| CN(C/C=C/C1CCCCC1)Cc1ccc2c(c1)OCO2 | > 1000 | – |
| CN(C/C=C/c1ccco1)Cc1ccc2c(c1)OCO2 | > 1000 | – |
| CC(=O)N[C@@H](CS)C(=O)O [ACETYLCYSTEINE] | – | survival at 1 µM (Staphylococcus aureus [6]): 57.3% |
